Among the data in ChEMBL document CHEMBL1121875, “Retinoic acid analogues with ring modifications. Synthesis and pharmacological activity” (J Med Chem, 1981) are inhibition values, retold here.

SMILES strings stand for the structures.

The target in test [1] is T1, Ornithine decarboxylase (Mus musculus) (UniProt P00860).
T1 sequence (whole entry): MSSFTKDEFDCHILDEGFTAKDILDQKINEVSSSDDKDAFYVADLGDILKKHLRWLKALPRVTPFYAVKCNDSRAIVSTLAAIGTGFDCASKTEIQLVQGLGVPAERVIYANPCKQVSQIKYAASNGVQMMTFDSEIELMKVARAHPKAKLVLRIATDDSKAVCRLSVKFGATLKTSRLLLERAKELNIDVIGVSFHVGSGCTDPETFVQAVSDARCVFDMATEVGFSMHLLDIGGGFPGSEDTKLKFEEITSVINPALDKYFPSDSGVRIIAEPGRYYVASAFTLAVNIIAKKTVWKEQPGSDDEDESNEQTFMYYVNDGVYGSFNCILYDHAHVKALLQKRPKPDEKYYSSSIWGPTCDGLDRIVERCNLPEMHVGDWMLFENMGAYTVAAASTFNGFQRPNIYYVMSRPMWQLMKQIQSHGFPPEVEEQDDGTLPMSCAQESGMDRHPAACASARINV
Briefly: (§1) Percent inhibition of TPA-induced ornithine decarboxylase activity. Type of test: functional. Further details: concentration or dose not given beside the values. Conditions: concentration not given here. An outline of the steps: (§2)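 Mouse epidermal ODC was induced by topical TPA on the back skin, with each retinoid applied topically to the back at 1.7 or 17 nmol. Each treatment used 3–6 groups of 3–4 mice. Epidermal ODC activity was measured by a previously described method and reported as % inhibition versus TPA-only controls (mean ± SE).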

The target in test [2] is T1, Ornithine decarboxylase (Mus musculus). Described as §1. Type of test: functional. Conditions: tested as the 2H-labelled form; concentration not given here. In outline: as §2

The term inhibition denotes the drop in the measured response relative to a control, in per cent. `CCOC(=O)/C=C(C)/C=C/C=C(C)/C=C/C12CC1(C)CCCC2(C)C` (stereo not drawn): the inhibition in test [1] came to 70%.

As for `CC1=C(/C=C/C(C)=C/C=C/C(C)=C/C(=O)O)C(C)(C)CCC1`, the inhibition in test [2] amounted to 90%; in test [1] it was 92%; in test [1] (tested as the 2H-labelled form), 90%.

`CCOC(=O)/C=C(C)/C=C/C=C(C)/C=C/C1=CC2CCC1C2` (stereo not drawn) showed an inhibition in test [1] of 54%.

With `CCOC(=O)c1ccc(/C=C(C)/C=C/C23OC2(C)CCCC3(C)C)cc1` (stereo not drawn), the inhibition in test [1] was determined as 80%.

In test [1], `CCOC(=O)/C=C(C)/C=C/C=C(C)/C=C/C1CC2CCC1C2` (stereo not drawn) returned an inhibition of 64%.

Take `CCOC(=O)c1ccc(/C=C(C)/C=C/C2=C(C)CCCC2(C)C)cc1`: the inhibition in test [1] was 80%.

Consider `CCOC(=O)c1ccc(/C=C(C)/C=C/C23CC2(C)CCCC3(C)C)cc1` (stereo not drawn), for which, in test [1], the inhibition amounted to 80%.

`CCOC(=O)\C=C(C)/C=C/C=C(C)/C=C/C1=C(C)C2(CCC1(C)C)CC2`: the inhibition in test [1] was determined as 67%.

Take `CCOC(=O)\C=C(C)/C=C/C=C(C)/C=C/C12CC1(C)CCCC2(C)C` (stereo not drawn): the inhibition in test [1] was found to be 45%.

For the molecule `CCOC(=O)/C=C(C)/C=C/C=C(C)/C=C/C1=C(C)C2(CCC1(C)C)CC2`, the inhibition in test [1] worked out at 72%.

`CC1=C(/C=C/C(C)=C/C=C/C(C)=C\C(=O)O)C(C)(C)CCC1`: in test [1], the inhibition stood at 96%.
